Reference: ChEMBL document CHEMBL4513216, “Probing the Open Global Health Chemical Diversity Library for Multistage-Active Starting Points for Next-Generation Antimalarials” (ACS Infect Dis, 2020)

Test: Toxicity liver stage against HepG2, at 10uM
Type: cell-based
Parameters: test concentration 10 uM, cell line HepG2-A16-CD81EGFP
Conditions: human, HepG2-A16-CD81EGFP cells; read-out: INHIBITION
Method in brief: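 Uninfected HepG2-A16-CD81EGFP cells, 3 × 10^3 per well, 1536-well, plated on prespotted compound at 10 μM final, parasite-free screening media added to match infected plates; puromycin 10 μM positive, DMSO 0.5% negative; run in parallel with 48 h PbLuc assay at 37 °C, 5% CO2; viability by CellTiter-Glo luminescence, normalized to controls.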

| Compound | cytotoxicity at 10 µM |
| --- | --- |
| CC(=O)N1CCC(c2nc(C)cc(-c3ccccc3C(=O)O)n2)CC1 | -28% |
| Cc1nn(C)c(Cl)c1C1CCCN1C(=O)c1cnn(C)c1C1CC1 (stereo unspecified) | 1.99% |
| CNC(=O)[C@H]1C[C@@H]2CN(C(=O)c3cncc(C)c3)C[C@@H]2N1C | -107% |
| CN(C)CCN(C)C(=O)c1ccccc1-n1cc(CN(C)C)cn1 | -13.7% |
| CCC(C)c1noc(C2CCN(C(=O)c3ccccn3)CC2)n1 (stereo unspecified) | 4.59% |
| CN(C)CCN1CCCC12CCN(Cc1nccn1C)CC2 | -99.1% |
| c1coc(-c2noc(CN3CCCCC3Cn3cncn3)n2)c1 (stereo unspecified) | -0.915% |
| CCn1ncc(-c2cc(C(F)F)n3nc(CCC(=O)O)nc3n2)c1C | -9.44% |
| CC(=O)N1CCC(Nc2cc(F)ccc2OCC2CCCO2)CC1 (stereo unspecified) | -14.3% |
| CN(c1ncnc2sccc12)C1CCCN(c2cccnn2)C1 (stereo unspecified) | 0.0357% |
| c1ccc(OCCNC2=NCCCN2)cc1 | -2.34% |
| Cc1ccc(C)c(-n2ncc(NC(=O)NC3(C)CCOC3)c2C)c1 (stereo unspecified) | -41.6% |
| COCCC1(CO)CCCN(Cc2ccc(C(F)(F)F)cc2)C1 (stereo unspecified) | -153% |
| O=c1cc2c(nn1CN1CCN(c3ccccc3)CC1)CCCC2 | -9.58% |
| Cc1cc(C)cc(C(=O)NCc2ncnn2C)c1 | 4.64% |
| O=C(c1ccc(Br)s1)N1CCN(Cc2ccc(OC(F)(F)F)cc2)CC1 | 23.1% |
| CCCN(CC1COc2ccccc2O1)C(=O)CCN1C(=O)CCC1=O (stereo unspecified) | -37% |
| COc1ccccc1[C@@H]1CN(CC(=O)N2CCCCC2)C[C@H]1C(=O)O | -2.82% |
| N#Cc1cccnc1N1CCCC(CO)(Cc2cccc(Cl)c2)C1 (stereo unspecified) | 6.29% |
| Cc1cnc(N2CCc3onc(COc4cccnc4)c3C2)nc1 | -111% |
| O=C(Cc1ccc(F)cc1)N1CCn2cc(Cn3cncn3)nc2C1 | -74% |
| Cc1nc(C2CCCN2CCCNS(C)(=O)=O)no1 (stereo unspecified) | -8.6% |
| CCc1nc(C2CCCN(C(=O)c3ccc4[nH]cnc4c3)C2)no1 (stereo unspecified) | 1.48% |

| Compound | cytotoxicity at 10 µM |
| --- | --- |
| COc1ccc(-c2cc(CN)ccc2F)c(OC)c1OC | 1.91% |
| CN1CC2(CCNCC2)COc2ccccc2S1(=O)=O | 4.58% |
| CCN(Cc1ccccc1)Cc1nc2c(cnn2C)c(=O)[nH]1 | 2.86% |
| Cc1ccc(C(=O)NC2CCN(Cc3noc(C(C)C)n3)CC2)s1 | -10.7% |
| Cc1ccc(CN(C(=O)C(C)S(C)(=O)=O)C2CC2)cc1C (stereo unspecified) | 3.28% |
| CCc1ocnc1C(=O)N1CCC(C2CCN(c3ncccn3)CC2)C1 (stereo unspecified) | 3.6% |
| CCC(N)c1ccccc1OCC(=O)N1CCCC1 (stereo unspecified) | -5.16% |
| COc1c(CNC(c2ccccc2F)c2nccn2C)c(C)nn1C (stereo unspecified) | -13.9% |
| CC(CN(C)C)Nc1nc(O)cc(Cc2ccccc2F)n1 (stereo unspecified) | 13.2% |
| CCc1cccnc1NCc1cnc(N2CCOCC2)nc1 | 1.03% |
| OCCN1CCN(Cc2coc(-c3cccc(F)c3)n2)CC1 | -21.6% |
| Cc1cnc(CN(C)C2CCN(CC(=O)N(C)c3nccs3)C2)o1 (stereo unspecified) | -4.1% |
| CCn1cc(CNC(=O)CC(C)C)cn1 | 4.18% |
| Brc1ccc(CN2CCC(NCc3ncc[nH]3)CC2)cc1 | 14.8% |
| c1cnc(N2CCO[C@H]3[C@H](OCC4CCOCC4)CC[C@@H]32)nc1 | 4.55% |
| Cc1nc(CN2C(=O)C[C@@H]3[C@@H]2CCN3S(C)(=O)=O)cs1 | -131% |
| CCn1cc2c(n1)CN(Cc1ccoc1)CC2COCC1CC1 (stereo unspecified) | -23.3% |
| O=C(O)[C@@H]1CN(CCOCCO)C[C@H]1c1ccccc1 | -2.33% |
| CCNC(=O)C1CCN(c2nc(-c3ccco3)nc3c2CCNCC3)C1 (stereo unspecified) | -5.87% |
| c1csc(-c2noc(C3CCCOC3)n2)c1 (stereo unspecified) | 7.39% |
| Cc1ccc(C(=O)N2CCN(CCCSCC#N)CC2)cc1F | -145% |
| CCC[C@H]1CN(CCS(C)(=O)=O)C[C@@H]1NC(=O)c1cc[nH]n1 | 2.75% |
| Cc1ccnc(C2CCN(C(=O)c3cnn(C)c3)C2)n1 (stereo unspecified) | -15% |
